The test system of data set [1] is Mus musculus. Description: Tumor promoting activity in ICR/Ha Swiss mouse at 75 ug administered three times a week measured for 370 days. In kind it is ADME, organism-based. The following applies: in vivo, 8880 h. In a few lines:
(§1)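 Two-stage carcinogenesis on clipped backs of female ICR/Ha Swiss mice (8 weeks, ectromelia-vaccinated): one subcarcinogenic topical dose of 7,12-dimethylbenz[a]anthracene, then repeated skin application of test agent, dosed equimolar to anthralin except where toxicity required lower, for 370 days. Tumors >1 mm persisting ≥30 days counted; carcinomas confirmed histologically at autopsy.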

The subject of data set [2] is Mus musculus. Description: Tumor promoting activity in ICR/Ha Swiss mouse at 300 ug administered three times a week measured for 521 days. The following applies: in vivo, 12504 h. In kind it is ADME, organism-based. The method, boiled down: (§2)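 Female ICR/Ha Swiss mice, 8 weeks old, vaccinated against ectromelia, backs clipped. Repeated skin application after a single subcarcinogenic dose of 7,12-dimethylbenz[a]anthracene. Groups of twenty mice; test ran 521 days; median survival time recorded. Tumors >1 mm persisting ≥30 days counted; autopsy with histological confirmation.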

Data set [3] relates to Mus musculus. Description: Toxicity in ICR/Ha Swiss mouse assessed as median survival time at 300 ug administered three times a week. In kind it is organism-based. The conditions noted are these: in vivo. In a few lines:
as §2

Data set [4] concerns Mus musculus. The data set is described as follows: Tumor promoting activity in ICR/Ha Swiss mouse at 80 ug administered three times a week measured for 370 days. In kind it is ADME, organism-based. The conditions noted are these: in vivo, 8880 h. In a few lines: as §1
Data set [5] concerns Mus musculus. The data set is described as follows: Tumor promoting activity in ICR/Ha Swiss mouse at 80 ug administered three times a week measured for 521 days. It is filed as ADME, organism-based. The following applies: in vivo, 12504 h.
For data set [6], the system named is Mus musculus. Description: Toxicity in ICR/Ha Swiss mouse assessed as median survival time at 80 ug administered three times a week. The conditions noted are these: in vivo. In kind it is organism-based.
The test system of data set [7] is Mus musculus. The data set is described as follows: Tumor promoting activity in ICR/Ha Swiss mouse at 124 ug administered three times a week measured for 370 days. The conditions noted are these: in vivo, 8880 h. In kind it is ADME, organism-based. The method, boiled down: as §1
The test system of data set [8] is Mus musculus. The data set is described as follows: Tumor promoting activity in ICR/Ha Swiss mouse at 15 ug administered three times a week measured for 370 days. It is filed as ADME, organism-based. The following applies: in vivo, 8880 h. The method, boiled down: as §1
In data set [9] the test system is Mus musculus. Description: Tumor promoting activity in ICR/Ha Swiss mouse at 62 ug administered three times a week measured for 370 days. It is filed as ADME, organism-based. The conditions noted are these: in vivo, 8880 h. In a few lines: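 Female ICR/Ha Swiss mice, ectromelia-vaccinated, started at 8 weeks, backs clipped the day before treatment. Single subcarcinogenic topical dose of 7,12-dimethylbenz[a]anthracene, then repeated skin applications at doses equimolar to the positive-control promoter, over 370 days. Tumors >1 mm persisting ≥30 days were counted cumulatively and confirmed on H&E histology at autopsy. Controls received test compound alone or no treatment.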

Data set [10] has as its system Mus musculus. The data set is described as follows: Tumor promoting activity in ICR/Ha Swiss mouse at 136 ug administered three times a week measured for 370 days. It is filed as ADME, organism-based. The following applies: in vivo, 8880 h. The method, boiled down:
as §1

Data set [11] concerns Mus musculus. The data set is described as follows: Tumor promoting activity in ICR/Ha Swiss mouse at 76 ug administered three times a week measured for 370 days. The conditions noted are these: in vivo, 8880 h. In kind it is ADME, organism-based. In a few lines:
as §1

Data set [12] concerns Mus musculus. The data set is described as follows: Tumor promoting activity in ICR/Ha Swiss mouse at 85 ug administered three times a week measured for 370 days. It is filed as ADME, organism-based. The following applies: in vivo, 8880 h. In a few lines:
as §1

Data set [13] in a line: Metal chelating activity of the compound assessed as metal-compound complex formation using copper. In kind it is physicochemical. The method, boiled down:
(§3)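 Chelates prepared by adding 0.5 molar equiv of metal acetate in anhydrous ethanol to the ligand (2.0 mmol) dissolved in warm anhydrous ethanol. Metal:ligand ratio in dimethyl sulfoxide by Job's continuous variation: ligand (DHAQ 1.0×10^-4 M or anthralin 2.0×10^-4 M) and equimolar metal acetate mixed in nine solutions at ligand mole fractions 0.1–0.9, spectra recorded 400–650 nm.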

Data set [14] in a line: Metal chelating activity of the compound assessed as metal-compound complex formation using zinc. It is filed as physicochemical. In a few lines: as §3
A short description of data set [15]: Metal chelating activity of the compound assessed as metal-compound complex formation using Mg2+. It is filed as physicochemical. The method, boiled down: as §3
The nature of data set [16]: Metal chelating activity of the compound assessed as stability constant of metal chelate at 1 to 4.5 x 10^-5 M using Mg2+. It is filed as physicochemical. The method, boiled down: (§4)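 Spectrophotometric method of Rossotti and Rossotti in dimethyl sulfoxide: eight solutions of DHAQ from 1.0×10^-5 to 4.5×10^-5 M with metal acetate at the same concentrations, absorption spectra recorded 400–650 nm at 25 °C, stability constants calculated from these.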

The nature of data set [17]: Metal chelating activity of the compound assessed as metal-compound complex formation using Ca2+. It is filed as physicochemical. In a few lines: as §3
Data set [18] can be described thus: Metal chelating activity of the compound assessed as stability constant of metal chelate at 1 to 4.5 x 10^-5 M using copper. It is filed as physicochemical. The method, boiled down:
as §4

A short description of data set [19]: Metal chelating activity of the compound assessed as stability constant of metal chelate at 1 to 4.5 x 10^-5 M using Ca2+. In kind it is physicochemical. The method, boiled down: as §4
Data set [20] is described as follows: Metal chelating activity of the compound assessed as stability constant of metal chelate at 1 to 4.5 x 10^-5 M using Zn2+. In kind it is physicochemical. In a few lines: as §4
A short description of data set [21]: Metal chelating activity of the compound assessed as stability constant of metal chelate at 1 to 4.5 x 10^-5 M using Mn2+. It is filed as physicochemical. The method, boiled down: as §4
The nature of data set [22]: Metal chelating activity of the compound assessed as metal-compound complex formation using Mn2+. In kind it is physicochemical. In a few lines:
as §3

Data set [23] deals with Mus musculus. Description: Tumor promoting activity in ICR/Ha Swiss mouse at 228 ug administered three times a week measured for 370 days. In kind it is ADME, organism-based. The conditions noted are these: in vivo, 8880 h. The method, boiled down:
as §1

A short description of data set [24]: Metal chelating activity of the compound assessed as stability constant of metal chelate at 2 to 9 x 10^-5 M using copper. It is filed as physicochemical. The method, boiled down: (§5)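 Stability constants by the Rossotti and Rossotti spectrophotometric method in dimethyl sulfoxide: eight solutions of anthralin from 2.0×10^-5 to 9.0×10^-5 M with metal acetate at matching concentrations, spectra read 400–650 nm at 25 °C.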

Data set [25] in a line: Metal chelating activity of the compound assessed as stability constant of metal chelate at 2 to 9 x 10^-5 M using Mg2+. In kind it is physicochemical. The method, boiled down:
as §5

The nature of data set [26]: Metal chelating activity of the compound assessed as stability constant of metal chelate at 2 to 9 x 10^-5 M using Ca2+. In kind it is physicochemical. The method, boiled down: as §5
Data set [27] is described as follows: Metal chelating activity of the compound assessed as stability constant of metal chelate at 2 to 9 x 10^-5 M using Mn2+. In kind it is physicochemical. In a few lines: as §5
Data set [28] is described as follows: Metal chelating activity of the compound assessed as stability constant of metal chelate at 2 to 9 x 10^-5 M using Zn2+. It is filed as physicochemical. In a few lines:
as §5

The structures appear in SMILES notation.

On to `Oc1cccc2cc3cccc(O)c3cc12`, for which the Activity entry in [1] is “Non-toxic”. For the molecule `CCCCCCCCCCCCCC(=O)C1c2cccc(O)c2C(=O)c2c(O)cccc21`, in [2], the Activity result is on record as “Toxic”. The MST in data set [3] was 423 days.

In the case of `O=C1c2ccccc2Cc2cc(O)c(O)cc21`, the Activity entry in [4] is “Non-toxic”.

For `O=C1c2ccccc2Cc2cccc(O)c21`, the Activity entry in data set [5] is recorded as “Toxic”. For the same molecule, the MST in data set [6] is 391 days.

As for `CC(=O)Oc1cccc2c1C(=O)c1c(cccc1OC(C)=O)C2`, in data set [7], the Activity result is on record as “Toxic”.

For `Oc1cc2cc3ccccc3cc2cc1O`, in [1], the Activity entry is on record as “Non-toxic”. For the molecule `CC(=O)C1c2cccc(O)c2C(=O)c2c(O)cccc21`, in data set [8], the Activity entry is listed as “Toxic”. Turning to `O=C1C=CC(=O)c2c(O)cccc21` [JUGLONE], in data set [9], the Activity entry is “Toxic”. For the molecule `Oc1cccc2c1Cc1c(O)cccc1C2`, the Activity result in data set [4] is “Non-toxic”. As to `Oc1cccc2cc3ccccc3cc12`, in [5], the Activity result is given as “Toxic”. Also, in data set [6], the MST amounted to 474 days.

On to `CCCCCCCCCCCCCC(=O)Oc1cccc2c1C(=O)C=CC2=O`, for which the Activity entry in data set [10] is “Non-toxic”. Regarding `CC(=O)Oc1cccc2c1C(=O)C=CC2=O`, the Activity result in [11] is on record as “Toxic”. As to `O=C1c2ccccc2Cc2ccc(O)c(O)c21`, the Activity entry in [4] was “Non-toxic”. Regarding `O=C(c1ccccc1O)c1ccccc1O` [2,2'-DIHYDROXYBENZPHENONE], in [1], the Activity result is on record as “Non-toxic”. Consider `O=C1c2c(O)cccc2C(O)c2cccc(O)c21`, for which the Activity result in data set [12] is on record as “Non-toxic”. For `O=C1CCCc2cc3cccc(O)c3c(O)c21`, the Activity result in data set [4] was “Non-toxic”. In the case of `O=C1c2cccc(O)c2C(=O)c2c(O)cccc21` [DANTHRON], the result in data set [13], in data set [14], in [15], in [17] and in data set [22] was Active. Further, the “log K” value in [16] is recorded as 5.53; in data set [18] it was 5.77; in data set [19] it was 10.03; in [20] it was 5.62; in [21], 5.58. For the molecule `CCCCCCCCCCCCCC(=O)Oc1cccc2c1C(=O)c1c(cccc1OC(=O)CCCCCCCCCCCCC)C2`, the Activity entry in data set [23] is “Non-toxic”. Take `O=C1c2c(O)cccc2Cc2cccc(O)c21` [ANTHRALIN]: the outcome in data set [13] was Active. The “log K” value in data set [24] stood at 9.56; in data set [25] it was 9.16; in data set [26], 9.06; in [27], 9.19; in [28], 9.23.

The record behind these values is ChEMBL document CHEMBL3272118, “Structure and tumor-promoting activity of analogues of anthralin (1,8-dihydroxy-9-anthrone)” (J Med Chem, 1978).
